From PubChem
HKDC1 inh: HKDC1 hexokinase inhibitors, primary screen, biochemical, fluorescence, uHTS | Q2TB90 | recombinant HKDC1, G6PDH/diaphorase resazurin coupled fluorescence | inhibition, % at 20 µM | 340,000 tested, 0.16% active;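 active means inhibition above about 35% when tested at 20 µM, limit read from the data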
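Assay system – recombinant HKDC1 (HK5) hexokinase enzyme, produced in-house · Input – HKDC1 at 5 µg/mL · Reagent – glucose plus 1 mM ATP as hexokinase substrates · Timing – 90 min reaction incubation at room temperature, dark · Measured by – G6PDH/diaphorase-coupled fluorescence, 1 mM NADP, 100 µM resazurin, 525/613 nm · Benchmarks – DMSO-enzyme wells negative, buffer-substituted wells positive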
TDP2 absorb: human TDP2 enzyme inhibitors, primary screen, biochemical, epi absorbance, recombinant enzyme; Tyrosyl-DNA phosphodiesterase 2 (Homo sapiens), O95551; T5PNP hydrolysis, p-nitrophenol absorbance 415 nm; inhibition, % at 12.8 µM; 370,000 tested, 0.34% active; AID 720702, 2013;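 active means inhibition above the mean of all tested compounds plus 3 SD, set per campaign, cut at about 25% in these data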
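Incubation: 2 h at 37 °C; Test system: recombinant human TDP2; Quantity: enzyme 120 nM; Read-out basis: percent inhibition; Medium: 50 mM Tris-HCl pH 7.5 with Mg2+, KCl, DTT, BSA; Repeats: single replicate; Compound: 12.8 µM single point, 1% DMSO; Signal: epi absorbance; Reagent: 5 mM T5PNP chromogenic substrate; Benchmarks: no-enzyme high, DMSO-plus-enzyme low.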
PAD4 inh: human PAD4 inhibitors, primary screen, biochemical, fluorescence polarization, 1536-well format; Protein-arginine deiminase type-4 (Homo sapiens), Q9UM07; recombinant PAD4, RCA probe fluorescence polarization; inhibition, % at 6.36 µM; 330,000 tested, 0.41% active; AID 485272, 2010;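 active means percent inhibition above a cutoff equal to the mean of all tested compounds plus 3 SD, cut at about 15% in these data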
GSTO1 counter: inhibitors of recombinant GSTO1, primary screen, counter-screen for RBBP9 inhibitor project, biochemical, fluorescence polarization; 300,000 tested, 1.1% active; AID 1974, 2009; Glutathione S-transferase omega-1 (Homo sapiens), P78417; activity-based probe fluorescence polarization; inhibition, % at 5.96 µM;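 active means inhibition above the campaign mean inhibition plus 3 SD, cut at about 35% in these data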
Target sequence (P78417 whole entry, looked up): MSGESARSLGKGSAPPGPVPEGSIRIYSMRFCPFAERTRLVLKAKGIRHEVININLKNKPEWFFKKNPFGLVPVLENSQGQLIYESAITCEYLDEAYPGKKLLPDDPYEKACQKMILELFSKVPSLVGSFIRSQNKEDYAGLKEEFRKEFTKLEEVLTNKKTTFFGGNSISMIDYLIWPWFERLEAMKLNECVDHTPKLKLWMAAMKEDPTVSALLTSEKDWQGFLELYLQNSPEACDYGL
UCH37 inh: inhibitors of human UCH37 deubiquitinase, primary screen, biochemical, Ub-AMC cleavage, fluorescence; 330,000 tested, 0.33% active; inhibition, % (no concentration beside the values); Ubiquitin carboxyl-terminal hydrolase isozyme L5 (Homo sapiens), Q9Y5K5; purified proteasome/UCH37;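 active means mean inhibition over replicate wells above about 20%, limit read from the data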
Target sequence (Q9Y5K5 whole entry, looked up): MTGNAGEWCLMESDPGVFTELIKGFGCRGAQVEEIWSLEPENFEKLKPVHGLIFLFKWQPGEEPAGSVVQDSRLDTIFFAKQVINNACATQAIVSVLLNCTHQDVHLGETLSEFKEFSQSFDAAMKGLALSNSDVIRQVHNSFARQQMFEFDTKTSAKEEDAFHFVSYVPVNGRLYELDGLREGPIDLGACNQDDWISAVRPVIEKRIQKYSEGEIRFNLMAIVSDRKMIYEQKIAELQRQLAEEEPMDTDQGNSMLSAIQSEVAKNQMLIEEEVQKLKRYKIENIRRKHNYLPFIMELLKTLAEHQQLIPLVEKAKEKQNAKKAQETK
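system = Proteasome-associated human UCH37 deubiquitinase | amount = 0.15 nM proteasome as dispensed | medium = pH 7.4 Tris-HCl (50 mM) with ovalbumin, ATP-MgCl2, DTT | incubation = 30 min preincubation with enzyme, 25 min cleavage at room temperature | detection = AMC fluorescence 355/460 nm | read-out basis = percent inhibition | controls = no-proteasome and no-compound wells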
Fh CTSL1 inh: Fasciola hepatica cathepsin L1 inhibitors, primary screen, counter-screen for PFM18AAP inhibitor project, biochemical, QFRET, fluorogenic peptide substrate; recombinant F. hepatica cathepsin L1, Z-Leu-Arg-MCA fluorescence; inhibition, % at 5.96 µM; 300,000 tested, 0.49% active; AID 1906, 2009;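 active means inhibition above the mean of all tested compounds plus 3 SD, set per screening campaign, cut at about 17% in these data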
HKDC1 act conf2: HKDC1 hexokinase activators, confirmation, biochemical, single concentration | AID 504708, 2011 | shares compounds with HKDC1 inh | recombinant HKDC1, G6PDH/diaphorase resazurin fluorescence; active compounds read low | inhibition, % at 20 µM | 740 tested, 14% active;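 active means inhibition at or below a set negative limit, negative inhibition meaning the enzyme was activated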
Numbers stand for hits. Only some compounds are listed: those with a hit (about 1.6% of all), similar ones and a draw of the others.

How did CCN(CC)c1ccc2c(C)c(Cl)c(=O)oc2c1 do in these assays?
HKDC1 inh: inactive; TDP2 absorb: inactive; PAD4 inh: inactive; GSTO1 counter: inactive; UCH37 inh: inactive; Fh CTSL1 inh: inactive

Results for CC(C)c1ccc(S(=O)(=O)/N=C2/C=C(Sc3ncn[nH]3)C(=O)c3ccccc32)cc1 ?
HKDC1 inh: 64; PAD4 inh: 38; GSTO1 counter: 85; Fh CTSL1 inh: 101; HKDC1 act conf2: inactive

What do the screens show for `CC(=O)Oc1cc2c(cc1OC(C)=O)C(=O)CCCC2`?
TDP2 absorb: inactive

What do the screens show for `CCC1C/C(=C\c2cccnc2)C(=O)/C(=C/c2cccnc2)C1` (centres undefined)?
HKDC1 inh: 35; TDP2 absorb: inactive; UCH37 inh: inactive; HKDC1 act conf2: inactive

What do the screens show for `S=C(NN=Cc1ccc(Cl)cc1)N1CCOCC1`?
UCH37 inh: inactive

How did O=C1CSC(c2cccc(F)c2)N1c1c(F)cccc1F (centres undefined) do in these assays?
HKDC1 inh: inactive; TDP2 absorb: inactive; PAD4 inh: inactive; GSTO1 counter: inactive; UCH37 inh: inactive; Fh CTSL1 inh: inactive

How did Cc1nn(-c2ccccc2)c(Cl)c1C=NNC(=O)c1ccn[nH]1 do in these assays?
UCH37 inh: inactive

How did CC(=O)Nc1ccc(C2=NNC(=Nc3ccc(S(=O)(=O)N4CCOCC4)cc3)SC2)cc1 do in these assays?
HKDC1 inh: inactive; TDP2 absorb: inactive; PAD4 inh: inactive; GSTO1 counter: inactive; UCH37 inh: inactive; Fh CTSL1 inh: inactive; HKDC1 act conf2: -234

What do the screens show for `Cc1ccc2c(c1)-c1ccccc1S(=O)(=O)N2`?
HKDC1 inh: inactive; TDP2 absorb: inactive; PAD4 inh: inactive; GSTO1 counter: inactive; UCH37 inh: inactive; Fh CTSL1 inh: inactive

How did Cc1ccc(NC(=O)CCC(=O)NN=Cc2ccc(O)cc2)cc1 do in these assays?
UCH37 inh: inactive

Results for O=C(NCc1ccccn1)c1cc(S(=O)(=O)N2CCN(c3ccccc3)CC2)ccc1Cl ?
HKDC1 inh: 73; TDP2 absorb: inactive; PAD4 inh: inactive; GSTO1 counter: inactive; UCH37 inh: inactive; Fh CTSL1 inh: inactive; HKDC1 act conf2: inactive

What do the screens show for `COc1ccc(C=NNS(=O)(=O)c2ccc(C)cc2)cc1COc1ccccc1[N+](=O)[O-]`?
UCH37 inh: inactive

How did CC(NNC(=S)N1CCN(c2ccccn2)CC1)c1nccc2ccccc12 (centres undefined) do in these assays?
HKDC1 inh: inactive; TDP2 absorb: inactive; HKDC1 act conf2: -75

What do the screens show for `O=C(CN1C(=O)c2cccc3cccc1c23)Nc1ccc(S(=O)(=O)N2CCOCC2)cc1`?
HKDC1 inh: inactive; TDP2 absorb: inactive; PAD4 inh: inactive; GSTO1 counter: inactive; UCH37 inh: inactive; Fh CTSL1 inh: inactive

Results for Cc1ccc2c(c1)-c1c(cnn1CC(=O)NC(C)CCc1ccco1)CO2 (centres undefined) ?
HKDC1 inh: inactive; TDP2 absorb: inactive; PAD4 inh: inactive; GSTO1 counter: inactive; UCH37 inh: inactive; Fh CTSL1 inh: inactive

What do the screens show for `CC1SC(=NN=Cc2cccc([N+](=O)[O-])c2)N(C(C)(C)C)C1=O` (centres undefined)?
UCH37 inh: inactive

What do the screens show for `Cc1ccc(NC(=O)CN2C(=O)S/C(=C/c3ccc(-c4cc(C(=O)O)ccc4C)o3)C2=O)cc1C`?
HKDC1 inh: 43; TDP2 absorb: inactive; PAD4 inh: inactive; GSTO1 counter: inactive; UCH37 inh: inactive; Fh CTSL1 inh: inactive; HKDC1 act conf2: inactive

Results for O=S(=O)([N-]c1nc2ccccc2nc1-[n+]1ccccc1)c1ccc(Cl)cc1 ?
HKDC1 inh: inactive; TDP2 absorb: inactive; PAD4 inh: inactive; GSTO1 counter: inactive; UCH37 inh: inactive; Fh CTSL1 inh: inactive

Results for CC(=O)Oc1ccc2c(C)cc(=O)oc2c1 ?
HKDC1 inh: inactive; TDP2 absorb: inactive; PAD4 inh: inactive; GSTO1 counter: inactive; UCH37 inh: inactive; Fh CTSL1 inh: inactive

How did CCOC(=O)c1c(NC(=O)CSc2nnnn2-c2ccc(OC)cc2)sc(C)c1C do in these assays?
HKDC1 inh: inactive; TDP2 absorb: inactive; PAD4 inh: inactive; GSTO1 counter: inactive; UCH37 inh: inactive; Fh CTSL1 inh: inactive; HKDC1 act conf2: -42

Results for CCOC(=O)c1cc(-c2ccc(/C=C3/C(=O)N(c4ccc(C(=O)O)cc4)N=C3C)o2)ccc1Cl ?
HKDC1 inh: 43; TDP2 absorb: inactive; PAD4 inh: inactive; GSTO1 counter: inactive; Fh CTSL1 inh: inactive; HKDC1 act conf2: inactive

How did COc1ccc(Cl)cc1S(=O)(=O)N1CCC(C(=O)NCCC2=CCCCC2)CC1 do in these assays?
HKDC1 inh: inactive; TDP2 absorb: inactive; PAD4 inh: inactive; GSTO1 counter: inactive; UCH37 inh: inactive; Fh CTSL1 inh: inactive

What do the screens show for `C=CC(=O)N1C/C(=C/c2ccc(Cl)cc2)C(=O)/C(=C\c2ccc(Cl)cc2)C1`?
HKDC1 inh: 45; TDP2 absorb: inactive; HKDC1 act conf2: inactive

What do the screens show for `Cc1oc2c(cc(NS(=O)(=O)c3ccc(C(C)C)cc3)c3ccccc32)c1C(=O)O`?
HKDC1 inh: inactive; TDP2 absorb: inactive; PAD4 inh: inactive; GSTO1 counter: inactive; Fh CTSL1 inh: inactive

What do the screens show for `COc1cc(C2c3c([nH]c(=O)[nH]c3=O)Nc3ccc4ccccc4c32)cc(OC)c1OC` (centres undefined)?
HKDC1 inh: 37; TDP2 absorb: inactive; PAD4 inh: inactive; GSTO1 counter: inactive; UCH37 inh: inactive; Fh CTSL1 inh: inactive; HKDC1 act conf2: inactive

How did COc1ccc(C=NNC(=O)c2nonc2C)cc1 do in these assays?
UCH37 inh: inactive

How did COc1cccc2c1C(=O)C=C(C)C2=O do in these assays?
HKDC1 inh: inactive; TDP2 absorb: inactive; PAD4 inh: inactive; GSTO1 counter: 40; UCH37 inh: inactive; Fh CTSL1 inh: inactive; HKDC1 act conf2: inactive

How did Nc1ccc(S(=O)(=O)c2cc(O)c3ccccc3c2O)cc1 do in these assays?
HKDC1 inh: 55; TDP2 absorb: 28; HKDC1 act conf2: inactive

How did Cc1cc([N+](=O)[O-])nn1CC(=O)N/N=C/c1ccc(O)cc1O do in these assays?
HKDC1 inh: inactive; TDP2 absorb: inactive; PAD4 inh: inactive; GSTO1 counter: inactive; Fh CTSL1 inh: inactive; HKDC1 act conf2: inactive

How did COc1cc(C=NNc2nn3cnnc3c3ccccc23)ccc1O do in these assays?
UCH37 inh: inactive
